Assay results from ChEMBL document CHEMBL3396987, “Discovery and structure-activity relationship studies of N6-benzoyladenine derivatives as novel BRD4 inhibitors” (Bioorg Med Chem, 2015).
Active and inactive are the calls of the source. The calls are words filed in the database; no cut-off is given here.

How the values were obtained:
[1] = biological target: T1, Bromodomain-containing protein 4 (Homo sapiens, UniProt O60885); test: Inhibition of BRD4 bromodomain-1 (unknown origin) by europium based LANCE TR-FRET assay
[2] = biological target: T1, Bromodomain-containing protein 4; test: Inhibition of BRD4 bromodomain-1 (unknown origin) at 300 uM by europium based LANCE TR-FRET assay
In short: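 Run with a commercial BRD4 bromodomain 1 TR-FRET assay kit, read out as europium-based LANCE time-resolved fluorescence resonance energy transfer.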

[3] = biological target: T1, Bromodomain-containing protein 4; settings: at 100 µM

COc1cc(OC)c(C(=O)Nc2ncnc3[nH]cnc23)cc1OC
IC50 [1]: 0.427 µM

COc1ccc(C(=O)Nc2ncnc3[nH]cnc23)cc1OC
IC50 [1]: 7.8 µM

COc1ccc(C(=O)Nc2ncnc3[nH]cnc23)c(OC)c1
inhibition [2]: < 50% | inhibition [3]: 40.8%

O=C(Nc1cccc2ncccc12)c1ccccc1
inhibition [2]: < 50% | inhibition [3]: 16.4%

COc1cccc(C(=O)Nc2ncnc3[nH]cnc23)c1
IC50 [1]: 63 µM

COc1ccccc1C(=O)Nc1ncnc2[nH]cnc12
IC50 [1]: 16 µM

O=C(c1ccccc1)N(C(=O)c1ccccc1)c1ccncn1
inhibition [2]: < 50% | inhibition [3]: 11%

COc1cccc(C(=O)Nc2ncnc3[nH]cnc23)c1OC
IC50 [1]: 78.6 µM

COc1ccc(C(=O)Nc2ncnc3[nH]cnc23)cc1
IC50 [1]: 34.5 µM

O=C(Nc1ncnc2nc[nH]c12)c1ccccc1
IC50 [1]: 34.2 µM

O=C(Nc1ncnc2[nH]cnc12)c1ccccc1Br
inhibition [2]: < 50% | inhibition [3]: 39%

CCCOc1ccccc1C(=O)Nc1ncnc2[nH]cnc12
IC50 [1]: 20 µM

O=C(Nc1ccncn1)c1ccccc1
inhibition [2]: < 50% | inhibition [3]: 5.8%

Cc1ccccc1C(=O)Nc1ncnc2[nH]cnc12
inhibition [2]: < 50% | inhibition [3]: 40.4%

Cc1noc(C)c1N1C(=O)c2ccccc2C1=O
inhibition [3]: inactive

COc1cc(OC)cc(C(=O)Nc2ncnc3[nH]cnc23)c1
IC50 [1]: 17.9 µM

Cn1cnc2c(NC(=O)c3ccccc3)ncnc21
inhibition [2]: < 50% | inhibition [3]: 3.7%

O=C(Nc1ncnc2[nH]cnc12)c1ccc(Br)cc1
inhibition [2]: < 50% | inhibition [3]: 36.7%

O=C(Nc1ncnc2[nH]cnc12)c1cccc(Br)c1
inhibition [2]: < 50% | inhibition [3]: 44.5%

COc1ccc(OC)c(C(=O)Nc2ncnc3[nH]cnc23)c1
IC50 [1]: 7.2 µM

CN(C)c1ccccc1C(=O)Nc1ncnc2[nH]cnc12
IC50 [1]: 5.6 µM

O=C(Nc1cccc2[nH]cnc12)c1ccccc1
inhibition [2]: < 50% | inhibition [3]: 4.8%

O=C(Nc1cccc2c1ncn2C(=O)c1ccccc1)c1ccccc1
inhibition [2]: < 50% | inhibition [3]: 7.2%

O=C1CCC(N2C(=O)c3ccccc3C2=O)C(=O)N1 (stereo unspecified)
inhibition [3]: inactive

Cc1n[nH]c(C)c1CN1C(=O)c2ccccc2C1=O
inhibition [3]: inactive

COc1cccc(OC)c1C(=O)Nc1ncnc2[nH]cnc12
inhibition [2]: < 50% | inhibition [3]: 11.5%

C/C(=C\CNc1ncnc2[nH]cnc12)CO
inhibition [3]: inactive

CSc1ccccc1C(=O)Nc1ncnc2[nH]cnc12
IC50 [1]: 29.7 µM

c1ccc(CNc2ncnc3[nH]cnc23)cc1
inhibition [3]: inactive
